In ChEMBL document CHEMBL3352502, “A dual inhibitor of matrix metalloproteinases and a disintegrin and metalloproteinases, [¹⁸F]FB-ML5, as a molecular probe for non-invasive MMP/ADAM-targeted imaging” (Bioorg Med Chem, 2015):
One block for each molecule: values may come before it.

Key:
[1] = target: 72 kDa type IV collagenase (Homo sapiens, UniProt P08253); assay: Inhibition of human recombinant MMP2 catalytic domain using Mca-Pro-Leu-Gly-Leu-Dpa-Ala-Arg-NH2 fluorogenic substrate
Summary of the method: (§1)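 Recombinant human catalytic domains (MMP-2; MMP-9 lacking fibronectin type II insert and MMP-12, both E. coli-expressed) at 10 ng per well with fluorogenic substrate. Buffer: 50 mM Tris pH 7.4, 0.2 M NaCl, 10 mM CaCl₂, ZnCl₂, 0.05% v/v Brij-35. Fluorescence rise (ex 320/em 440 nm) read for 15 min at 20 °C over inhibitor series up to 1000 nM (or 100 µM). IC50 by sigmoidal fit, triplicate.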

[2] = target: Macrophage metalloelastase (Homo sapiens, UniProt P39900); assay: Inhibition of human recombinant MMP12 catalytic domain Mca-Pro-Leu-Gly-Leu-Dpa-Ala-Arg-NH2 fluorogenic substrate; summary of the method: as §1
[3] = target: Matrix metalloproteinase-9 (Homo sapiens, UniProt P14780); assay: Inhibition of human recombinant MMP9 catalytic domain using Mca-Pro-Leu-Gly-Leu-Dpa-Ala-Arg-NH2 fluorogenic substrate; summary of the method: as §1
[4] = Drug uptake in HT1080 cells xenografted mouse assessed as large intestine to plasma ratio after 90 mins in presence of non-radioactive ML5; format: ADME, cell-based, HT-1080; conditions: large intestine and plasma
Summary of the method: (§2)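 Same HT1080 subcutaneous xenograft in male BALB/c nude mice. The tracer was co-injected with 2.5 mg/kg non-radioactive ML5 and scanned for 90 min. Organs and plasma were gamma-counted ex vivo at 90 min p.i. The tissue/plasma SUV_mean ratio was calculated. n = 6, mean SD, unpaired two-sided t-test against the group without ML5.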

Tumour [5] = assay: Drug uptake in HT1080 cells xenografted mouse tumor after 90 mins in presence of non-radioactive ML5; format: ADME, Neoplasm, HT-1080; conditions: in vivo, 1.5 h
Summary of the method: (§3)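 Male BALB/c nu/nu mice, 7–8 weeks old, were given (2–2.5)×10⁶ HT1080 cells s.c. in the right shoulder in Matrigel/EMEM (1:1). They were used 14–21 days later at tumor volume 0.3–0.6 mL. [¹⁸F]FB-ML5 was given alone or co-injected with 2.5 mg/kg ML5. Tissues were weighed and gamma-counted. SUVmean = tissue MBq/g ÷ (injected MBq/body weight g). n = 6 per group, mean ± SD, unpaired t-test.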

Liver [6] = assay: Drug uptake in HT1080 cells xenografted mouse liver after 90 mins in presence of non-radioactive ML5; format: ADME, cell-based, HT-1080; conditions: in vivo, 1.5 h; summary of the method: as §3
[7] = Drug uptake in HT1080 cells xenografted mouse assessed as heart to plasma ratio after 90 mins; format: ADME, cell-based, HT-1080; conditions: heart and plasma
Summary of the method: (§4)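 Male BALB/c nude mice, 7–8 weeks, with (2–2.5)×10⁶ HT1080 cells in Matrigel/EMEM injected subcutaneously into the right shoulder. Tracer injected when tumors reached 0.3–0.6 mL (14–21 days), followed by a 90 min microPET scan. Ex vivo: organs and plasma gamma-counted at 90 min p.i. SUV_mean for each tissue divided by plasma SUV_mean. n = 6, mean SD.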

Bone [8] = assay: Drug uptake in HT1080 cells xenografted mouse bone after 90 mins in presence of non-radioactive ML5; format: ADME, cell-based, Bone element, HT-1080; conditions: in vivo, 1.5 h; summary of the method: as §3
[9] = Drug uptake in HT1080 cells xenografted mouse assessed as heart to plasma ratio after 90 mins in presence of non-radioactive ML5; format: ADME, cell-based, HT-1080; conditions: heart and plasma; summary of the method: as §2
Plasma [10] = assay: Drug uptake in HT1080 cells xenografted mouse plasma after 90 mins in presence of non-radioactive ML5; format: ADME, cell-based, HT-1080; conditions: in vivo, 1.5 h; summary of the method: as §3
Tumour [11] = assay: Drug uptake in HT1080 cells xenografted mouse tumor after 90 mins; format: ADME, Neoplasm, HT-1080; conditions: in vivo, 1.5 h; summary of the method: as §3
[12] = Drug uptake in HT1080 cells xenografted mouse assessed as liver to plasma ratio after 90 mins; format: ADME, cell-based, HT-1080; conditions: liver and plasma; summary of the method: as §4
Plasma [13] = assay: Drug uptake in HT1080 cells xenografted mouse plasma after 90 mins; format: ADME, cell-based, HT-1080; conditions: in vivo, 1.5 h; summary of the method: as §3
Intestine [14] = assay: Drug uptake in HT1080 cells xenografted mouse large intestine after 90 mins; format: ADME, cell-based, HT-1080; conditions: in vivo, 1.5 h; summary of the method: as §3
[15] = Drug uptake in HT1080 cells xenografted mouse assessed as bone to plasma ratio after 90 mins; format: ADME, cell-based, HT-1080; conditions: bone and plasma; summary of the method: as §4
Lung [16] = assay: Drug uptake in HT1080 cells xenografted mouse lung after 90 mins; format: ADME, cell-based, HT-1080; conditions: in vivo, 1.5 h; summary of the method: as §3
[17] = Drug uptake in HT1080 cells xenografted mouse assessed as tumor to plasma ratio after 90 mins in presence of non-radioactive ML5; format: ADME, cell-based, HT-1080; conditions: tumor and plasma; summary of the method: as §2
Heart [18] = assay: Drug uptake in HT1080 cells xenografted mouse heart after 90 mins; format: ADME, cell-based, HT-1080; conditions: in vivo, 1.5 h; summary of the method: as §3
Bone [19] = assay: Drug uptake in HT1080 cells xenografted mouse bone after 90 mins; format: ADME, cell-based, Bone element, HT-1080; conditions: in vivo, 1.5 h; summary of the method: as §3
[20] = Octanol-water partition coefficient, log P of the compound; format: physicochemical
Summary of the method: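 About 5 kBq [¹⁸F]FB-ML5 in saline was mixed with 495 µL PBS pH 7.4 and 500 µL n-octanol. Vortexed 5 min, centrifuged 5 min at 3000 rpm, then 100 µL of each layer gamma-counted. logP = log₁₀(cpm octanol/cpm aqueous), triplicate.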

[21] = Drug uptake in HT1080 cells xenografted mouse assessed as tumor to plasma ratio after 90 mins; format: ADME, cell-based, HT-1080; conditions: tumor and plasma; summary of the method: as §4
Intestine [22] = assay: Drug uptake in HT1080 cells xenografted mouse small intestine after 90 mins; format: ADME, cell-based, HT-1080; conditions: in vivo, 1.5 h; summary of the method: as §3
[23] = Drug uptake in HT1080 cells xenografted mouse assessed as bone to plasma ratio after 90 mins in presence of non-radioactive ML5; format: ADME, cell-based, HT-1080; conditions: bone and plasma; summary of the method: as §2
Plasma [24] = assay: Drug uptake in HT1080 cells xenografted mouse plasma assessed as parent compound after 90 mins; format: ADME, cell-based, HT-1080; conditions: in vivo, 1.5 h
Summary of the method: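 Parent fraction in plasma of control HT1080-bearing mice at 90 min p.i. Plasma (250 µL) was deproteinized with 750 µL ACN, centrifuged 3 min at 3000 rpm and filtered (0.22 µm). Analysed by semi-preparative reverse-phase HPLC with radioactivity detection; % intact tracer of total plasma radioactivity, n = 2.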

Liver [25] = assay: Drug uptake in HT1080 cells xenografted mouse liver after 90 mins; format: ADME, cell-based, HT-1080; conditions: in vivo, 1.5 h; summary of the method: as §3
[26] = Drug uptake in HT1080 cells xenografted mouse assessed as large intestine to plasma ratio after 90 mins; format: ADME, cell-based, HT-1080; conditions: large intestine and plasma; summary of the method: as §4
Intestine [27] = assay: Drug uptake in HT1080 cells xenografted mouse large intestine after 90 mins in presence of non-radioactive ML5; format: ADME, cell-based, HT-1080; conditions: in vivo, 1.5 h; summary of the method: as §3
Heart [28] = assay: Drug uptake in HT1080 cells xenografted mouse heart after 90 mins in presence of non-radioactive ML5; format: ADME, cell-based, HT-1080; conditions: in vivo, 1.5 h; summary of the method: as §3
Lung [29] = assay: Drug uptake in HT1080 cells xenografted mouse lung after 90 mins in presence of non-radioactive ML5; format: ADME, cell-based, HT-1080; conditions: in vivo, 1.5 h; summary of the method: as §3
[30] = Drug uptake in HT1080 cells xenografted mouse assessed as liver to plasma ratio after 90 mins in presence of non-radioactive ML5; format: ADME, cell-based, HT-1080; conditions: liver and plasma; summary of the method: as §2

Chain of Matrix metalloproteinase-9 (P14780 whole entry, the tested form may be a part): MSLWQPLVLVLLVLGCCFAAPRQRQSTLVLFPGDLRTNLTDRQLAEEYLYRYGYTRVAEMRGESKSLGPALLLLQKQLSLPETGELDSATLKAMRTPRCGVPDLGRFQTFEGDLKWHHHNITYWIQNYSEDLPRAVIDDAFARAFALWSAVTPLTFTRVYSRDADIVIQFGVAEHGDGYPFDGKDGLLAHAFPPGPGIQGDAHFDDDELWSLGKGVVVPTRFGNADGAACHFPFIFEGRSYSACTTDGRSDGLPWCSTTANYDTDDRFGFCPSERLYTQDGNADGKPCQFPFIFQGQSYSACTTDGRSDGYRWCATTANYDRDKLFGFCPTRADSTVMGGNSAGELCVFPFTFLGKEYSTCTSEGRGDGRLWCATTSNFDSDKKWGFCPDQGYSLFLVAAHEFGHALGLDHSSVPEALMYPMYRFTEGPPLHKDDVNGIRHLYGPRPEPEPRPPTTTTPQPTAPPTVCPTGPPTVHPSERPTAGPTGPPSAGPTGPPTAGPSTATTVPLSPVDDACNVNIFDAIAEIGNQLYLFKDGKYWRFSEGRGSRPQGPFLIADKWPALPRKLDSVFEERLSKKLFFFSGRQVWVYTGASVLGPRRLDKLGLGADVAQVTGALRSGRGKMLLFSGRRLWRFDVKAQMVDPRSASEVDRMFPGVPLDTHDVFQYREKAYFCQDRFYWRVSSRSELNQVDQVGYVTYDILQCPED
Chain of 72 kDa type IV collagenase (P08253 whole entry, the tested form may be a part): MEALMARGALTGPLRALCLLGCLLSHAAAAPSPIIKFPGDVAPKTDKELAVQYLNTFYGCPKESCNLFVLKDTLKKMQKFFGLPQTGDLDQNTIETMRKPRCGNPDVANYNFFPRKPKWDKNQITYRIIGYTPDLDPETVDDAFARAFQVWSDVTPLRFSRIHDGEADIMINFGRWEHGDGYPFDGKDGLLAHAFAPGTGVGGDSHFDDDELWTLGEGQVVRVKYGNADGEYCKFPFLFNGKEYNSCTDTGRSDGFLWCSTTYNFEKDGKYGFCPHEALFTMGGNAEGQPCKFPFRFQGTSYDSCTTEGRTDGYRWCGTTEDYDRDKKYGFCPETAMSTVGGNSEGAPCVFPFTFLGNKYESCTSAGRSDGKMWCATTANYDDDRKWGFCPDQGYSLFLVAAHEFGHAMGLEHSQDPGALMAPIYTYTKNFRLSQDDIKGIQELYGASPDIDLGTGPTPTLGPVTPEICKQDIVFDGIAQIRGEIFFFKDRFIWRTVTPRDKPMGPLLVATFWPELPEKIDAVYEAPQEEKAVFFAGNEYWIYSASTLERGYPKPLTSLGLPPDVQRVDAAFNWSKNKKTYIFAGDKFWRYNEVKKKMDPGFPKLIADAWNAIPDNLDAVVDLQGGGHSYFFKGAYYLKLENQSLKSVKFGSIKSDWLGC
Chain of Macrophage metalloelastase (P39900 whole entry, the tested form may be a part): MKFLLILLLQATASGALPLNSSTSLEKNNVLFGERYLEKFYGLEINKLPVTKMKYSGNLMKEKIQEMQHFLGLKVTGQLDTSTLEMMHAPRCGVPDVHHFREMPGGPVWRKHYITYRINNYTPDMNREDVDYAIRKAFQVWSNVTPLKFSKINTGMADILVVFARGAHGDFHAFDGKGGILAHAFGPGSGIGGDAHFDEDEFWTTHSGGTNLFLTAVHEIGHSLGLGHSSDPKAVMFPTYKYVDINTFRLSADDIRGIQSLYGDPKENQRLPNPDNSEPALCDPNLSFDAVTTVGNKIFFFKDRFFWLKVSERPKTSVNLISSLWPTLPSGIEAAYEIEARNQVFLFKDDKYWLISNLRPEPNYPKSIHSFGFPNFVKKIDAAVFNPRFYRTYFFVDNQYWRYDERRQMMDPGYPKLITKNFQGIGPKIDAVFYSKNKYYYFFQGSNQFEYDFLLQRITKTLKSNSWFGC

IC50 [1]: 0.0074 µM
IC50 [2]: 0.002 µM
IC50 [3]: 0.0195 µM
SMILES: CC(C)C[C@H](CC(=O)NO)C(=O)N[C@@H](Cc1ccccc1)C(=O)N[C@@H](CCCCN)C(N)=O

IC50 [1]: 0.0125 µM
IC50 [2]: 0.138 µM
IC50 [3]: 0.0315 µM
SMILES: CC(C)C[C@H](CC(=O)NO)C(=O)N[C@@H](Cc1ccccc1)C(=O)N[C@@H](CCCCNC(=O)c1ccc(F)cc1)C(N)=O

IC50 [3]: 1.49 µM
SMILES: CC(C)C[C@H](CC(=O)NOC(=O)c1ccc(F)cc1)C(=O)N[C@@H](Cc1ccccc1)C(=O)N[C@@H](CCCCNC(=O)c1ccc(F)cc1)C(N)=O

Kp at 1.5 h [4]: 14.8
SUV (Tumour [5]): 0.041
SUV (Liver [6]): 2
Kp at 1.5 h [7]: 0.482
SUV (Bone [8]): 0.017
Kp at 1.5 h [9]: 0.235
SUV (Plasma [10]): 0.185
SUV (Tumour [11]): 0.145
Kp at 1.5 h [12]: 19.2
SUV (Plasma [13]): 0.238
SUV (Intestine [14]): 1.8
Kp at 1.5 h [15]: 0.179
SUV (Lung [16]): 0.254
Kp at 1.5 h [17]: 0.231
SUV (Heart [18]): 0.111
SUV (Bone [19]): 0.041
logP [20]: 1.11
Kp at 1.5 h [21]: 0.597
SUV (Intestine [22]): 5.207
Kp at 1.5 h [23]: 0.09
Drug uptake (Plasma [24]): 23.2%
SUV (Liver [25]): 4.58
Kp at 1.5 h [26]: 7.83
SUV (Intestine [27]): 2.75
SUV (Heart [28]): 0.043
SUV (Lung [29]): 0.106
Kp at 1.5 h [30]: 10.9
SMILES: CC(C)C[C@H](CC(=O)NO)C(=O)N[C@@H](Cc1ccccc1)C(=O)N[C@@H](CCCCNC(=O)c1ccc([18F])cc1)C(N)=O
